molecular target: 5-hydroxytryptamine receptor 6 (Homo sapiens, UniProt P50406); test: Binding affinity against h5-HT6 receptor transiently expressed in HEK293 cells; type: cell-based
Summary of the method: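 Harvested transfected cells 72 h post-transfection (medium changed at 24 h; dialyzed serum added 24 h later to remove 5-HT), washed in PBS pH 7.40, stored frozen at -80 °C. Competition binding at room temperature, 90 min, in 50 mM Tris-Cl, 10 mM MgCl2, 0.1 mM EDTA pH 7.40 with [3H]LSD 1 nM final; 10 µM clozapine defines nonspecific binding.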

Chain of 5-hydroxytryptamine receptor 6 (P50406 whole entry): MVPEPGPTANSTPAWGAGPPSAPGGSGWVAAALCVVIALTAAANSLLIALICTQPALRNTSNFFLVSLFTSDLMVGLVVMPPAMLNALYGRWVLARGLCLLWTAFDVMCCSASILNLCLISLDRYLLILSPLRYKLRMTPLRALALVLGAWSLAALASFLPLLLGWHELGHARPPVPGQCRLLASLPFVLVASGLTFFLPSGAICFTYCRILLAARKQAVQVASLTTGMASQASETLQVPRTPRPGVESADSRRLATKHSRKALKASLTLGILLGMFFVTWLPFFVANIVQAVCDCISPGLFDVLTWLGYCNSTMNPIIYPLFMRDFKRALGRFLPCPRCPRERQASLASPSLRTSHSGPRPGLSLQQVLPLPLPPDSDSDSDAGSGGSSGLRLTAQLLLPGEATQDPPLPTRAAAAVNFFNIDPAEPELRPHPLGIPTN

| SMILES | Ki |
| --- | --- |
| CN1CCC[C@H]1Cc1c[nH]c2ccccc12 | 9.1 nM |
| CN1CCC[C@H]1Cn1cc(Cc2ccccc2)c2ccccc21 | 29 nM |
| CN1CCC[C@H]1Cc1cn(S(=O)(=O)c2ccccc2)c2ccccc12 | 1.7 nM |
| c1ccc2c(C[C@H]3CCCN3)c[nH]c2c1 | 60 nM |
| CN1CCC[C@@H]1Cn1cc(Cc2ccccc2)c2ccccc21 | 9.9 nM |
| CN1CCC[C@@H]1Cc1cn(S(=O)(=O)c2ccccc2)c2ccccc12 | 0.3 nM |
| O=S(=O)(c1ccccc1)n1cc(C[C@@H]2CCCN2)c2ccccc21 | 46 nM |
| CN1CCC[C@@H]1Cc1c[nH]c2ccccc12 | 640 nM |
| CN(C)CCc1cn(S(=O)(=O)c2ccccc2)c2ccccc12 | 4 nM |
| O=S(=O)(c1ccccc1)n1cc(C[C@H]2CCCN2)c2ccccc21 | 7.8 nM |
| c1ccc2c(C[C@@H]3CCCN3)c[nH]c2c1 | 2400 nM |

— ChEMBL document CHEMBL1139582, “Interaction of chiral MS-245 analogs at h5-HT6 receptors” (Bioorg Med Chem Lett, 2005)
